Reference: ChEMBL document CHEMBL1126871, “Non-steroidal glucocorticoid-like substances: receptor binding and in vivo activity” (J Med Chem, 1993)
Active and inactive are the calls of the source. The rule behind the calls is not given here.

Key:
[1] = biological target: T1, Glucocorticoid receptor (Rattus norvegicus) (UniProt P06536); assay: In vivo glucocorticoid profile, depression of adrenal weight in rat at 5 mg/kg peroral dose; type: functional, organism-based; set-up: dose 5 mg/kg
T1 sequence (whole entry): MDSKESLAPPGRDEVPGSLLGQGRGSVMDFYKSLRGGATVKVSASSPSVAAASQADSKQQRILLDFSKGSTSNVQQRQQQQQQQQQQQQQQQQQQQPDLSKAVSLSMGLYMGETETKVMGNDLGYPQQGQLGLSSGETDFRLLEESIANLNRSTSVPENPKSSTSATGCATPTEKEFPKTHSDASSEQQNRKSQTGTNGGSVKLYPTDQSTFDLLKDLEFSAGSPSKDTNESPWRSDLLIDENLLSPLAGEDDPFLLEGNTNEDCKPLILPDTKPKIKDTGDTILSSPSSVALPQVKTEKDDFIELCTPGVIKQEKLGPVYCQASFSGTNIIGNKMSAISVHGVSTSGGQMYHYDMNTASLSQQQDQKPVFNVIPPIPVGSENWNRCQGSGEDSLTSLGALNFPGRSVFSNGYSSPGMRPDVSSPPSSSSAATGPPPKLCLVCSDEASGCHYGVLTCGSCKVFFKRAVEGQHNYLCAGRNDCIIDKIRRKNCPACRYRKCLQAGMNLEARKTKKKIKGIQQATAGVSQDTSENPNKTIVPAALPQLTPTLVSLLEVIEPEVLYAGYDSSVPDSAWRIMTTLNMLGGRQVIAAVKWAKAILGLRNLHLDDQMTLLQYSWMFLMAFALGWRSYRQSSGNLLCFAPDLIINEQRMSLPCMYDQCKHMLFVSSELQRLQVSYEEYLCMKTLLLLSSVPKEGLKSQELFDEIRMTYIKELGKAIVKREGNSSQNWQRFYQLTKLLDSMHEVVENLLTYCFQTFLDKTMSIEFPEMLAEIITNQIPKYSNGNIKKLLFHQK
How it was run: (§1)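 Two-week oral glucocorticoid profile in rats. Thymus weight, adrenal weight and body weight gain are each expressed as % change from control.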

[2] = biological target: T1, Glucocorticoid receptor (Rattus norvegicus); assay: (§2) In vivo glucocorticoid profile, depression of adrenal weight in rat at 1 mg/kg peroral dose; type: functional, organism-based; set-up: dose 1 mg/kg; how it was run: as §1
[3] = biological target: T1, Glucocorticoid receptor (Rattus norvegicus); assay: (§3) In vivo glucocorticoid profile, depression of thymus weight in rat at 1 mg/kg peroral dose; type: functional, organism-based; set-up: dose 1 mg/kg; how it was run: as §1
[4] = biological target: T1, Glucocorticoid receptor (Rattus norvegicus); assay: In vivo glucocorticoid profile, depression of body weight gain without altered food consumption in rat at 5 mg/kg peroral dose; type: functional, organism-based; set-up: dose 5 mg/kg; how it was run: as §1
[5] = biological target: T1, Glucocorticoid receptor (Rattus norvegicus); assay: (§4) In vivo glucocorticoid profile, depression of body weight gain without altered food consumption in rat at 1 mg/kg peroral dose; type: functional, organism-based; set-up: dose 1 mg/kg; how it was run: as §1
[6] = biological target: T1, Glucocorticoid receptor (Rattus norvegicus); assay: In vivo glucocorticoid profile, depression of thymus weight in rat at 5 mg/kg peroral dose; type: functional, organism-based; set-up: dose 5 mg/kg; how it was run: as §1
[7] = biological target: T1, Glucocorticoid receptor (Rattus norvegicus); assay: In vivo anti-inflammatory activity in the rat, alpha-tocopherol filled pouch peroral dose; type: functional, organism-based
How it was run: (§5)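 Rats receive an air-filled pouch injected with 0.5 mL DL-α-tocopherol. Oral doses are given daily for 7 days, starting on the day of pouch formation, as suspensions in 1% gum tragacanth. ED50 is in mg/kg po.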

[8] = biological target: T1, Glucocorticoid receptor (Rattus norvegicus); assay: as §2; type: functional, organism-based; set-up: dose 1 mg/kg; remark: listed apart in the source
How it was run: (§6)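 Two-week oral dosing test in rats. At the end, thymus weight, adrenal weight and body weight gain are recorded and expressed as % change from control.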

[9] = biological target: T1, Glucocorticoid receptor (Rattus norvegicus); assay: as §3; type: functional, organism-based; set-up: dose 1 mg/kg; how it was run: as §6; remark: listed apart in the source
[10] = biological target: T1, Glucocorticoid receptor (Rattus norvegicus); assay: as §4; type: functional, organism-based; set-up: dose 1 mg/kg; how it was run: as §6; remark: listed apart in the source
[11] = biological target: T1, Glucocorticoid receptor (Rattus norvegicus); assay: In vivo glucocorticoid profile, depression of adrenal weight in rat at 50 mg/kg peroral dose; type: functional, organism-based; set-up: dose 50 mg/kg; how it was run: as §1
[12] = biological target: T1, Glucocorticoid receptor (Rattus norvegicus); assay: In vivo antiinflammatory activity in the rat, alpha-tocopherol filled pouch 25 mg/kg peroral dose; IA = inactive; type: functional, organism-based; set-up: dose 25 mg/kg; how it was run: as §5
[13] = biological target: T1, Glucocorticoid receptor (Rattus norvegicus); assay: In vivo glucocorticoid profile, depression of body weight gain without altered food consumption in rat at 50 mg/kg peroral dose; type: functional, organism-based; set-up: dose 50 mg/kg; how it was run: as §1
[14] = biological target: T1, Glucocorticoid receptor (Rattus norvegicus); assay: In vivo glucocorticoid profile, depression of thymus weight in rat at 50 mg/kg peroral dose; type: functional, organism-based; set-up: dose 50 mg/kg; how it was run: as §1
[15] = biological target: T1, Glucocorticoid receptor (Rattus norvegicus); assay: In vivo antiinflammatory activity in the rat, alpha-tocopherol filled pouch peroral dose; IA = inactive; type: functional, organism-based; how it was run: as §5
[16] = biological target: T1, Glucocorticoid receptor (Rattus norvegicus); assay: In vivo glucocorticoid profile, depression of adrenal weight in rat at 25 mg/kg peroral dose; type: functional, organism-based; set-up: dose 25 mg/kg; how it was run: as §6
[17] = biological target: T1, Glucocorticoid receptor (Rattus norvegicus); assay: In vivo glucocorticoid profile, depression of thymus weight in rat at 25 mg/kg peroral dose; type: functional, organism-based; set-up: dose 25 mg/kg; how it was run: as §6
[18] = biological target: T1, Glucocorticoid receptor (Rattus norvegicus); assay: In vivo glucocorticoid profile, depression of body weight gain without altered food consumption in rat at 25 mg/kg peroral dose; type: functional, organism-based; set-up: dose 25 mg/kg; how it was run: as §1
[19] = biological target: T1, Glucocorticoid receptor (Rattus norvegicus); assay: Relative binding affinity (RBA) for glucocorticoid receptor from rat liver cytosol by displacement of [3H]-RU-28,362
How it was run: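 Competitive binding to glucocorticoid receptor in liver cytosol from adrenalectomized rats, with [3H]RU28362 as ligand. RBA is derived from the concentrations of dexamethasone and of competitor giving 50% binding inhibition. A value of zero means binding was too low to measure.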

[20] = biological target: T1, Glucocorticoid receptor (Rattus norvegicus); assay: In vivo glucocorticoid profile, depression of adrenal weight in rat at 0.2 mg/kg peroral dose; type: functional, organism-based; set-up: dose 0.2 mg/kg; how it was run: as §1
[21] = biological target: T1, Glucocorticoid receptor (Rattus norvegicus); assay: In vivo glucocorticoid profile, depression of thymus weight in rat at 0.2 mg/kg peroral dose; type: functional, organism-based; set-up: dose 0.2 mg/kg; how it was run: as §1
[22] = biological target: T1, Glucocorticoid receptor (Rattus norvegicus); assay: In vivo glucocorticoid profile, depression of body weight gain without altered food consumption in rat at 0.2 mg/kg peroral dose; type: functional, organism-based; set-up: dose 0.2 mg/kg; how it was run: as §1

## C[C@]12Cc3cnn(-c4ccc(F)cc4)c3C=C1CC[C@@H]1OC3(CC=C12)C(=O)c1ccccc1C3=O
[1]
  Change: -64%
[2]
  Change: -56%
[3]
  Change: -61%
[4]
  Weight gain: -224
[5]
  Weight gain: -129
[6]
  Change: -79%
[7]
  ED50: 10 mg/kg

## C#C[C@]1(O)CCC2[C@@H]3CCC4=Cc5c(cnn5-c5ccc(F)cc5)C[C@]4(C)C3=CC[C@@]21C (stereo partly specified)
[8]
  Change: -35%
[1]
  Change: -60%
[9]
  Change: -41%
[4]
  Weight gain: -145
[6]
  Change: -76%
[10]
  Weight gain: 0

## CC(C)N1C(=O)N(C(C)C)C(=O)C2(CC=C3[C@H](CCC4=Cc5c(cnn5-c5ccc(F)cc5)C[C@@]43C)O2)C1=O
[11]
  Change: 0%
[12]
  ED50: inactive
[13]
  Weight gain: 0
[14]
  Change: 0%

## C[C@]12Cc3cnn(-c4ccccc4)c3C=C1CC[C@@H]1OC3(CC=C12)C(=O)c1ccccc1C3=O
[15]
  ED50: inactive
[1]
  Change: -38%
[16]
  Change: -50%
[17]
  Change: -62%
[18]
  Weight gain: -86
[4]
  Weight gain: -62
[6]
  Change: -51%

## CN1C(=O)N(C)C(=O)C2(CC=C3[C@H](CC[C@H]4Cc5c(cnn5-c5ccncc5)C[C@]34C)O2)C1=O
[19]
  RBA: 0%

## C[C@]12CCC(=O)C=C1CC[C@@H]1[C@@H]2[C@@H](O)C[C@@]2(C)[C@H]1CC[C@]2(O)C(=O)CO
[7]
  ED50: 18 mg/kg

## CN1C(=O)N(C)C(=O)C2(CC=C3[C@H](CCC4=Cc5c(cnn5-c5ccc(F)cc5)C[C@@]43C)O2)C1=O (stereo in doubt; 12a)
[20]
  Change: -25%
[8]
  Change: -57%
[1]
  Change: -63%
[21]
  Change: -28%
[9]
  Change: -71%
[22]
  Weight gain: -55
[4]
  Weight gain: -236
[6]
  Change: -83%
[7]
  ED50: 2 mg/kg
[10]
  Weight gain: -127

## C[C@H]1C[C@@H]2[C@H]([C@@H](O)C[C@@]3(C)[C@H]2CC[C@]3(O)C(=O)CO)[C@@]2(C)C=CC(=O)C=C12
[1]
  Change: -42%
[2]
  Change: 0%
[3]
  Change: -40%
[4]
  Weight gain: -79
[5]
  Weight gain: -45
[6]
  Change: -70%
[7]
  ED50: 2 mg/kg

## C#CCN1C(=O)N(CC#C)C(=O)C2(CC=C3[C@H](CCC4=Cc5c(cnn5-c5ccc(F)cc5)C[C@@]43C)O2)C1=O
[1]
  Change: 0%
[4]
  Weight gain: 0
[6]
  Change: 0%
